System: Fibroblast
Assay: Multiplex assay against human fibroblast
Type: toxicity, cell-based
How it was run: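 Hoechst33342, BioTracker Green Microtubule Cytoskeleton Dye, MitoTracker Red and Annexin V Alexa Fluor 680 were added to live cells at seeding, and imaging on a CQ1 microscope at 37°C and 5% CO2 followed compound addition. Gating by CellPathfinder machine learning separated cells into Hoechst high-intensity objects or normal cells, then normal cells into healthy, pyknosed or fragmented nuclei, then pyknosed cells into mitotic or apoptotic. Per cents of healthy-nucleus cells are reported for the tubulin, mitochondrial-mass and membrane-permeability phenotypes.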

[1] = 12 h, 1 µM, compound concentration 1 uM, replicate 1
[2] = 12 h, 1 µM, compound concentration 1 uM, replicate 2
[3] = 12 h, 10 µM, compound concentration 10 uM, replicate 1
[4] = 12 h, 10 µM, compound concentration 10 uM, replicate 2
[5] = 24 h, 1 µM, compound concentration 1 uM, replicate 1
[6] = 24 h, 1 µM, compound concentration 1 uM, replicate 2
[7] = 24 h, 10 µM, compound concentration 10 uM, replicate 1
[8] = 24 h, 10 µM, compound concentration 10 uM, replicate 2
[9] = 48 h, 1 µM, compound concentration 1 uM, replicate 1
[10] = 48 h, 1 µM, compound concentration 1 uM, replicate 2
[11] = 48 h, 10 µM, compound concentration 10 uM, replicate 1
[12] = 48 h, 10 µM, compound concentration 10 uM, replicate 2

C[C@@H](NCCCc1cccc(C(F)(F)F)c1)c1cccc2ccccc12.Cl [CINACALCET HYDROCHLORIDE] was tested, and the “Population Apoptotic (%)” value [1] was 59%, the “Population Fragmented Nuclei (%)” value [1] was 22% and the “Population Healthy Nuclei (%)” value [1] was 46%. The “Population Hoechst High Intensity Objects (%)” value [1] was 16%, the “Population Membrane Permeable-Phenotype (%)” value [1] was 12% and the “Population Mitochondria Different-Phenotype (%)” value [1] was 14%. The “Population Mitotic Cells (%)” value [1] was 40%, the “Population Normal (%)” value [1] was 84% and the “Population Pyknosed Nuclei (%)” value [1] was 30%. The “Population Tubulin-Different-Phenotype (%)” value [1] was 57%, the “Total Cell Count” value [1] was 125 and the “Population Apoptotic (%)” value [2] was 33%. For the same molecule, the “Population Fragmented Nuclei (%)” value [2] was 10%, the “Population Healthy Nuclei (%)” value [2] was 76% and the “Population Hoechst High Intensity Objects (%)” value [2] was 9%. For the same molecule, the “Population Membrane Permeable-Phenotype (%)” value [2] was 11%, the “Population Mitochondria Different-Phenotype (%)” value [2] was 22% and the “Population Mitotic Cells (%)” value [2] was 66%. For the same molecule, the “Population Normal (%)” value [2] was 90%, the “Population Pyknosed Nuclei (%)” value [2] was 12% and the “Population Tubulin-Different-Phenotype (%)” value [2] was 36%. For the same molecule, the “Total Cell Count” value [2] was 52, the “Population Apoptotic (%)” value [3] was 57% and the “Population Fragmented Nuclei (%)” value [3] was 33%. The “Population Healthy Nuclei (%)” value [3] was 35%, the “Population Hoechst High Intensity Objects (%)” value [3] was 11% and the “Population Membrane Permeable-Phenotype (%)” value [3] was 4%. For the same molecule, the “Population Mitochondria Different-Phenotype (%)” value [3] was 73%, the “Population Mitotic Cells (%)” value [3] was 42% and the “Population Normal (%)” value [3] was 88%. For the same molecule, the “Population Pyknosed Nuclei (%)” value [3] was 30%, the “Total Cell Count” value [3] was 155 and the “Population Apoptotic (%)” value [4] was 88%. The “Population Fragmented Nuclei (%)” value [4] was 20%, the “Population Healthy Nuclei (%)” value [4] was 23% and the “Population Hoechst High Intensity Objects (%)” value [4] was 7%. The “Population Membrane Permeable-Phenotype (%)” value [4] was 33%, the “Population Mitochondria Different-Phenotype (%)” value [4] was 93% and the “Population Mitotic Cells (%)” value [4] was 11%. For the same molecule, the “Population Normal (%)” value [4] was 92%, the “Population Pyknosed Nuclei (%)” value [4] was 55% and the “Population Tubulin-Different-Phenotype (%)” value [4] was 93%. The “Total Cell Count” value [4] was 68, the “Population Apoptotic (%)” value [5] was 38% and the “Population Fragmented Nuclei (%)” value [5] was 25%. The “Population Healthy Nuclei (%)” value [5] was 50%, the “Population Hoechst High Intensity Objects (%)” value [5] was 15% and the “Population Membrane Permeable-Phenotype (%)” value [5] was 16%. The “Population Mitochondria Different-Phenotype (%)” value [5] was 12%, the “Population Mitotic Cells (%)” value [5] was 61% and the “Population Normal (%)” value [5] was 84%. The “Population Pyknosed Nuclei (%)” value [5] was 24%, the “Population Tubulin-Different-Phenotype (%)” value [5] was 65% and the “Total Cell Count” value [5] was 128. The “Population Apoptotic (%)” value [6] was 36%, the “Population Fragmented Nuclei (%)” value [6] was 8% and the “Population Healthy Nuclei (%)” value [6] was 69%. The “Population Hoechst High Intensity Objects (%)” value [6] was 7%, the “Population Membrane Permeable-Phenotype (%)” value [6] was 5% and the “Population Mitochondria Different-Phenotype (%)” value [6] was 26%. For the same molecule, the “Population Mitotic Cells (%)” value [6] was 63%, the “Population Normal (%)” value [6] was 92% and the “Population Pyknosed Nuclei (%)” value [6] was 22%. The “Population Tubulin-Different-Phenotype (%)” value [6] was 17%, the “Total Cell Count” value [6] was 53 and the “Population Apoptotic (%)” value [7] was 65%. For the same molecule, the “Population Fragmented Nuclei (%)” value [7] was 35%, the “Population Healthy Nuclei (%)” value [7] was 35% and the “Population Hoechst High Intensity Objects (%)” value [7] was 11%. The “Population Membrane Permeable-Phenotype (%)” value [7] was 10%, the “Population Mitochondria Different-Phenotype (%)” value [7] was 71% and the “Population Mitotic Cells (%)” value [7] was 34%. The “Population Normal (%)” value [7] was 88%, the “Population Pyknosed Nuclei (%)” value [7] was 28% and the “Population Tubulin-Different-Phenotype (%)” value [7] was 89%. For the same molecule, the “Total Cell Count” value [7] was 208, the “Population Apoptotic (%)” value [8] was 92% and the “Population Fragmented Nuclei (%)” value [8] was 15%. The “Population Healthy Nuclei (%)” value [8] was 32%, the “Population Hoechst High Intensity Objects (%)” value [8] was 24% and the “Population Membrane Permeable-Phenotype (%)” value [8] was 52%. The “Population Mitochondria Different-Phenotype (%)” value [8] was 88%, the “Population Mitotic Cells (%)” value [8] was 7% and the “Population Normal (%)” value [8] was 75%. The “Population Pyknosed Nuclei (%)” value [8] was 51%, the “Population Tubulin-Different-Phenotype (%)” value [8] was 82% and the “Total Cell Count” value [8] was 69. For the same molecule, the “Population Apoptotic (%)” value [9] was 46%, the “Population Fragmented Nuclei (%)” value [9] was 33% and the “Population Healthy Nuclei (%)” value [9] was 52%. For the same molecule, the “Population Hoechst High Intensity Objects (%)” value [9] was 19%, the “Population Membrane Permeable-Phenotype (%)” value [9] was 16% and the “Population Mitochondria Different-Phenotype (%)” value [9] was 5%. For the same molecule, the “Population Mitotic Cells (%)” value [9] was 53%, the “Population Normal (%)” value [9] was 80% and the “Population Pyknosed Nuclei (%)” value [9] was 14%. For the same molecule, the “Population Tubulin-Different-Phenotype (%)” value [9] was 40%, the “Total Cell Count” value [9] was 130 and the “Population Apoptotic (%)” value [10] was 66%. For the same molecule, the “Population Fragmented Nuclei (%)” value [10] was 50%, the “Population Healthy Nuclei (%)” value [10] was 47% and the “Population Hoechst High Intensity Objects (%)” value [10] was 10%. The “Population Membrane Permeable-Phenotype (%)” value [10] was 15%, the “Population Mitochondria Different-Phenotype (%)” value [10] was 4% and the “Population Mitotic Cells (%)” value [10] was 33%. The “Population Normal (%)” value [10] was 89%, the “Population Pyknosed Nuclei (%)” value [10] was 1% and the “Population Tubulin-Different-Phenotype (%)” value [10] was 58%. For the same molecule, the “Total Cell Count” value [10] was 169, the “Population Apoptotic (%)” value [11] was 90% and the “Population Fragmented Nuclei (%)” value [11] was 42%. The “Population Healthy Nuclei (%)” value [11] was 36%, the “Population Hoechst High Intensity Objects (%)” value [11] was 13% and the “Population Membrane Permeable-Phenotype (%)” value [11] was 5%. For the same molecule, the “Population Mitochondria Different-Phenotype (%)” value [11] was 68%, the “Population Mitotic Cells (%)” value [11] was 10% and the “Population Normal (%)” value [11] was 86%. The “Population Pyknosed Nuclei (%)” value [11] was 20%, the “Population Tubulin-Different-Phenotype (%)” value [11] was 80% and the “Total Cell Count” value [11] was 226. For the same molecule, the “Population Apoptotic (%)” value [12] was 92%, the “Population Fragmented Nuclei (%)” value [12] was 35% and the “Population Healthy Nuclei (%)” value [12] was 8%. The “Population Hoechst High Intensity Objects (%)” value [12] was 23%, the “Population Membrane Permeable-Phenotype (%)” value [12] was 25% and the “Population Mitochondria Different-Phenotype (%)” value [12] was 25%. For the same molecule, the “Population Mitotic Cells (%)” value [12] was 7%, the “Population Normal (%)” value [12] was 76% and the “Population Pyknosed Nuclei (%)” value [12] was 55%. For the same molecule, the “Population Tubulin-Different-Phenotype (%)” value [12] was 50% and the “Total Cell Count” value [12] was 121.
